This passage reports IC50 results from ChEMBL document CHEMBL1147746, “Structure-activity relationship studies of novel benzophenones leading to the discovery of a potent, next generation HIV nonnucleoside reverse transcriptase inhibitor” (J Med Chem, 2006).

What all share (type): functional, organism-based
For assay [1], the system named is Human immunodeficiency virus 1. In words: Antiviral activity against HIV1 V106A mutant using HeLa MAGI assay. To be noted: Human immunodeficiency virus 1, V106A. The essentials: (§1)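 HeLa CD4-LTR-β-gal cells infected with isogenic recombinant HIV-1 built on the HxB2 backbone and carrying the RT mutation (K103N, V106A or Y181C). Infection was read by a chemiluminescent β-galactosidase signal 3 days after infection. The IC50 is the concentration giving 50% inhibition of the signal relative to untreated controls. Cytotoxicity was run in parallel by CellTiter96; highest concentration mostly 0.5 µM.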

For assay [2], the system named is Human immunodeficiency virus 1. In words: Antiviral activity against HIV1 K103N mutant using HeLa MAGI assay. The following applies: Human immunodeficiency virus 1, K103N. The essentials:
as §1

The test system of assay [3] is Human immunodeficiency virus 1. In words: Antiviral activity against HIV1 Y181C mutant using HeLa MAGI assay. To be noted: Human immunodeficiency virus 1, Y181C. The gist of the method: as §1
Assay [4] concerns Human immunodeficiency virus 1. In words: Antiviral activity against HIV1 HxB2 using HeLa MAGI assay. To be noted: Human immunodeficiency virus 1, HxB2. The gist of the method: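 HeLa CD4-LTR-β-gal cells infected with HxB2 (from molecular clone pHxB2-D) or isogenic RT mutants; HIV-LTR-driven β-galactosidase quantified with chemiluminescent substrate 3 days post-infection. IC50 is the concentration inhibiting 50% of signal relative to untreated controls. Cytotoxicity measured in parallel by CellTiter96.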

For assay [5], the system named is Human immunodeficiency virus 1. In words: Antiviral activity against HIV1 3B in MT4 cells. To be noted: Human immunodeficiency virus 1, 3B. The essentials: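 MT4 T-cell line infected with HIV-1 IIIB (from H9/HTLV-IIIB supernatants) at 100× the inoculum giving 50% growth reduction; incubated 5 days with a range of compound concentrations. Virus cytopathic effect read by MTS staining; IC50 taken as mean of one triplicate experiment. Cytotoxicity measured in parallel on uninfected cells.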

Each structure is given as a SMILES string.

In the case of `Cc1cc(C#N)cc(C(=O)c2cc(Cl)ccc2OCC(=O)Nc2ccc(S(N)(=O)=O)cc2C)c1`, the IC50 (usually the concentration needed to halve the response being measured) in assay [1] was 1.4 nM; in assay [2], 0.9 nM; in assay [3] it was 1.9 nM.
Take `Cc1cc(S(N)(=O)=O)ncc1NC(=O)COc1ccc(Cl)cc1C(=O)c1cc(Cl)cc(C#N)c1`: the results for the IC50 in assay [1], in assay [2] and in assay [3] were 10 nM, 5 nM and 2 nM, respectively.
On to `Cc1cc(S(N)(=O)=O)ccc1NC(=O)COc1ccc(Cl)cc1C(=O)c1cccc(C#N)c1`, for which the IC50 in assay [1] was determined as 30 nM; in assay [2] it was 1.5 nM; in assay [3], 1.5 nM.
With `Cc1cc(S(N)(=O)=O)ccc1NC(=O)COc1ccc(Cl)cc1C(=O)c1cc(C#N)cc(C(F)(F)F)c1`, the figures for the IC50 in assay [1], in assay [2] and in assay [3] were 5.6 nM, 1.1 nM and 2 nM, respectively.
Turning to `Cc1cc(S(=O)(=O)N(C)C)ccc1NC(=O)COc1ccc(Cl)cc1C(=O)c1cc(F)cc(C(F)(F)F)c1`, the IC50 in assay [4] was determined as 8 nM; in assay [5], 10 nM; in assay [2], 6 nM.
Take `CNS(=O)(=O)c1ccc(NC(=O)COc2ccc(Cl)cc2C(=O)c2cc(F)cc(C(F)(F)F)c2)c(C)c1`: the values for the IC50 in assay [4], in assay [5] and in assay [2] were 3 nM, 8 nM and 2 nM, respectively.
With `Cc1cc(S(N)(=O)=O)ccc1NC(=O)COc1ccc(Cl)cc1C(=O)c1cc(N)cc(C#N)c1`, the IC50 in assay [1] amounted to 18 nM; in assay [2], 140 nM; in assay [3], 450 nM.
In the case of `Cc1cc(NCCCN2CCCC2)ccc1NC(=O)COc1ccc(Cl)cc1C(=O)c1cc(F)cc(F)c1`, the values for the IC50 in assay [5] and in assay [2] were 18 nM and 109 nM, respectively.
`Cc1ccccc1NC(=O)COc1ccc(Cl)cc1C(=O)c1cc(F)cc(F)c1`: the IC50 in assay [4] came out at 8 nM; in assay [5], 25 nM; in assay [2], 38 nM; in assay [3] it was 25 nM.
Consider `Cc1cc(Cl)cc(C(=O)c2cc(Cl)ccc2OCC(=O)Nc2ccc(S(N)(=O)=O)cc2C)c1`, for which the half-inhibitory concentration (IC50) in assay [1] turned out to be 9.4 nM; in assay [2], 3.6 nM; in assay [3], 3.3 nM.
For the compound `CCN(CC)CCCNc1ccc(NC(=O)COc2ccc(Cl)cc2C(=O)c2cc(F)cc(F)c2)c(C)c1`, the IC50 came to 41 nM in assay [5] and 96 nM in assay [2].
In assay [2], `COc1ccc(NC(=O)COc2ccc(Cl)cc2C(=O)c2cc(F)cc(F)c2)cn1` returned an IC50 of 72 nM.
With `Cc1cc(C)cc(C(=O)c2cc(Cl)ccc2OCC(=O)Nc2ccc(S(N)(=O)=O)cc2C)c1`, the results for the IC50 in assay [1], in assay [2] and in assay [3] were 4.2 nM, 3.3 nM and 3 nM, respectively.
`Cc1cc(NC(=O)CCN2CCOCC2)ccc1NC(=O)COc1ccc(Cl)cc1C(=O)c1cc(F)cc(F)c1`: the IC50 in assay [5] turned out to be 5 nM; in assay [2] it was 9 nM.
As to `Cc1cc(C#N)cc(C(=O)c2cc(Cl)ccc2OCC(=O)Nc2cnc(S(N)(=O)=O)cc2C)c1`, the IC50 in assay [1] worked out at 2 nM; in assay [2], 7 nM; in assay [3] it was 4 nM.
Consider `Cc1nc(S(N)(=O)=O)ccc1NC(=O)COc1ccc(Cl)cc1C(=O)c1cc(Cl)cc(C#N)c1`, for which the figures for the IC50 in assay [1], in assay [2] and in assay [3] were 7 nM, 3 nM and 3 nM, respectively.
As for `Cc1cc(OCCCS(N)(=O)=O)ccc1NC(=O)COc1ccc(Cl)cc1C(=O)c1cc(F)cc(C(F)(F)F)c1`, the IC50 in assay [4] amounted to 3 nM; in assay [5], 7 nM; in assay [2], 4 nM; in assay [3], 6 nM.
In assay [2], `Cc1cc(C#N)cc(C(=O)c2cc(Cl)ccc2OCC(=O)Nc2ncc(S(N)(=O)=O)cc2C)c1` had a concentration for half-maximal inhibition (IC50) of 93 nM.
As for `Cc1cc(OCCCNC(N)=O)ccc1NC(=O)COc1ccc(Cl)cc1C(=O)c1cc(F)cc(C(F)(F)F)c1`, the half-inhibitory concentration (IC50) was determined as 4 nM in assay [4], 6 nM in assay [5], 4 nM in assay [2] and 10 nM in assay [3].
With `Cc1cc(S(N)(=O)=O)ccc1NC(=O)COc1ccc(Cl)cc1C(=O)c1cc(Cl)cc(Br)c1`, the IC50 stood at 13 nM in assay [1], 6.1 nM in assay [2] and 6.9 nM in assay [3].
For the compound `Cc1cc(S(N)(=O)=O)ccc1NC(=O)COc1ccc(Cl)cc1C(=O)c1cc(Cl)cc(C#N)c1`, the IC50 in assay [1] was determined as 3.4 nM; in assay [2], 1 nM; in assay [3] it was 0.7 nM.
In the case of `Cc1cc(NCCCn2ccnc2)ccc1NC(=O)COc1ccc(Cl)cc1C(=O)c1cc(F)cc(F)c1`, the half-inhibitory concentration (IC50) in assay [5] is 37 nM; in assay [2], 158 nM.
On to `Cc1cc(S(N)(=O)=O)ccc1NC(=O)COc1ccc(Cl)cc1C(=O)c1cc(F)cc(C(F)(F)F)c1`, for which the IC50 in assay [4] is 1.4 nM; in assay [1] it was 10.5 nM; in assay [5], 1 nM; in assay [2], 2 nM; in assay [3], 2.9 nM.
Turning to `Cc1cc(N2CC[S+]([O-])CC2)ccc1NC(=O)COc1ccc(Cl)cc1C(=O)c1ccccc1`, the IC50 in assay [1] was 1400 nM; in assay [2], 100 nM; in assay [3], 150 nM.
Consider `Cc1cc(N2CC[S+]([O-])CC2)ccc1NC(=O)COc1ccc(Cl)cc1C(=O)c1ccc(C#N)cc1`, for which the IC50 in assay [1] was 1400 nM; in assay [2] it was 44 nM; in assay [3], 355 nM.
`Cc1cc(S(N)(=O)=O)ccc1NC(=O)COc1ccc(Cl)cc1C(=O)c1cc(Br)cc(C(F)(F)F)c1`: the IC50 was found to be 18 nM in assay [1], 93 nM in assay [2] and 290 nM in assay [3].
In turn, `O=C(COc1ccc(Cl)cc1C(=O)c1cc(F)cc(F)c1)Nc1ccc(Cl)nc1` returned an IC50 in assay [2] of 67 nM.
In the case of `Cc1cc(N2CC[S+]([O-])CC2)ccc1NC(=O)COc1ccc(Cl)cc1C(=O)c1ccccc1C#N`, the IC50 in assay [1] was determined as 2000 nM; in assay [2], 155 nM; in assay [3] it was 700 nM.
Regarding `Cc1cc(C#N)cc(C(=O)c2cc(Cl)ccc2OCC(=O)Nc2ccc(S(N)(=O)=O)nc2C)c1`, the IC50 in assay [1] came out at 3 nM; in assay [2], 6 nM; in assay [3] it was 4 nM.
The like results for `COc1cc(OC)cc(C(=O)c2cc(Cl)ccc2OCC(=O)Nc2ccc(S(N)(=O)=O)cc2C)c1` were, in that order, 500 nM, 370 nM and 13 nM.
Consider `Cc1cc(N2CC[S+]([O-])CC2)ccc1NC(=O)COc1ccc(Cl)cc1C(=O)c1cccc(C#N)c1`, for which the IC50 in assay [2] turned out to be 5 nM; in assay [3], 6 nM.
Regarding `O=C1Nc2ccc(Cl)cc2C(C#CC2CC2)(C(F)(F)F)O1` (single isomer, unassigned) [EFAVIRENZ], the IC50 amounted to 1.8 nM in assay [1], 25 nM in assay [2] and 1.6 nM in assay [3].
In the same order, the values of `Cc1ccnc2c1NC(=O)c1cccnc1N2C1CC1` [NEVIRAPINE] are 8200 nM, 5800 nM and 10300 nM.
